Reference: ChEMBL document CHEMBL4033799, “Stable and Long-Lasting, Novel Bicyclic Peptide Plasma Kallikrein Inhibitors for the Treatment of Diabetic Macular Edema” (J Med Chem, 2018)

Tests used:
[1] = Aqueous solubility of the compound in buffer; type: physicochemical
[2] = Half life in human plasma at 4 uM measured up to 24 hrs by LC-MS/MS analysis; type: ADME, cell-free
Method in brief: (§1)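 Peptide from a 0.16 mM DMSO stock was added to human, rat or mouse plasma (final 4 μM) or to homogenized human vitreous (final 1 μM), with internal standard. Samples were incubated at 37 °C for up to 24 h and extracted with water/acetonitrile/methanol 1:3:3.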

[3] = Half life in human vitreous humor at 1 uM measured up to 24 hrs by LC-MS/MS analysis; type: ADME, tissue-based; method in brief: as §1
Kallikrein-6 = Kallikrein-6 (Homo sapiens, UniProt Q92876); assay: Inhibition of recombinant human C-terminal His-tagged KLK6 isoform 1 (1 to 244 residues) expressed in HEK293 cells using fluorogenic Boc-QARAMC peptide as substrate by fluorescence based assay
Method in brief: (§2)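 Human serine proteases were assayed with substrates and conditions set by each supplier's recommendations. Peptides were first screened at 50 μM. Where inhibition was detected, Ki was determined from activity across peptide concentrations using a tight-binding rate equation.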

Prothrombin = Prothrombin (Homo sapiens, UniProt P00734); assay: Inhibition of recombinant human alpha thrombin using fluorogenic peptide as substrate by fluorescence based assay
Method in brief: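 Panel of human serine proteases. Substrates and assay conditions followed each supplier's recommendations. Peptides were first screened at 50 μM. Where inhibition was detectable, hydrolytic activity was measured across a range of peptide concentrations. Ki was obtained by fitting to the tight-binding inhibitor rate equation.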

[4] = target: T1, Complement C1s subcomponent (Homo sapiens, UniProt P09871); assay: Inhibition of recombinant human C-terminal 6His-tagged complement component C1s (1 to 688 residues) expressed in mouse NS0 cells using fluorogenic Z-Lys-SBzl peptide as substrate after 5 mins by fluorescence based assay; method in brief: as §2
T1 sequence (P09871 whole entry): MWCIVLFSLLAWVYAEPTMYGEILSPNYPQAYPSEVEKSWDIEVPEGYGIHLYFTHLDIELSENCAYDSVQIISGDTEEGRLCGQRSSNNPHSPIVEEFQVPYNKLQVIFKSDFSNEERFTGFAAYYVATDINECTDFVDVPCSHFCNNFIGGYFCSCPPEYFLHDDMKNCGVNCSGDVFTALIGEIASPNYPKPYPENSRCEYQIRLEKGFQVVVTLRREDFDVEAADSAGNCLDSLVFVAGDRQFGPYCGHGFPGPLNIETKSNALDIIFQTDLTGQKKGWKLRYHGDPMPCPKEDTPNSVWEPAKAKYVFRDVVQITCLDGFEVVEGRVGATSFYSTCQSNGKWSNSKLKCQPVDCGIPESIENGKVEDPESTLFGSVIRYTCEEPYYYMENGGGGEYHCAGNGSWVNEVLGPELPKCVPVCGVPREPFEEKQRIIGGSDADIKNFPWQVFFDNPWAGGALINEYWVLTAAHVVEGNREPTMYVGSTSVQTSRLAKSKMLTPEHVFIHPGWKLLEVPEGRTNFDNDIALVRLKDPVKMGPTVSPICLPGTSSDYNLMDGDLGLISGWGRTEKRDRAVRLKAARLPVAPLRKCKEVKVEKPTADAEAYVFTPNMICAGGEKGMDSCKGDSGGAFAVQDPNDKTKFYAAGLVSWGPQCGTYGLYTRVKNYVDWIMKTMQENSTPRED

[5] = Half life in Sprague-Dawley rat at 5 mg/kg, iv by LC-MS/MS analysis; type: ADME, organism-based; conditions: in vivo
Method in brief: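 Groups of 2 male Sprague-Dawley rats were dosed IV at 5 mg/kg. Serial tail-vein blood was drawn into EDTA at 5–240 min, and plasma peptide was quantified by LC-MS/MS against 16–4000 ng/mL calibration lines in rat plasma. AUC was calculated by the trapezoidal method.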

[6] = Volume of distribution at steady state in Sprague-Dawley rat at 5 mg/kg, iv measured up to 240 mins post dose by LC-MS/MS analysis; type: ADME, organism-based; conditions: in vivo, read-out: Vdss
Method in brief: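 Male Sprague-Dawley rats, 2 per group, given 5 mg/kg intravenously. Blood sampled through tail-vein cannulae at 5, 10, 20, 30, 60, 120, 180 and 240 min into EDTA tubes and spun to plasma.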

Rattus norvegicus [7] = assay: Antiinflammatory activity in Sprague-Dawley rat assessed as inhibition carrageenan-induced paw edema at 30 mg/kg, ip pretreated for 15 mins followed by carrageenan challenge measured at 1 hr post carrageenan challenge; type: functional
Method in brief: (§3)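 Male Sprague-Dawley rats received peptide IP (30, 10 or 3 mg/kg), or indomethacin IP at 5 mg/kg, 15 min before subplantar carrageenan. Paw volume was followed over time against a vehicle group.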

Rattus norvegicus [8] = assay: Antiinflammatory activity in Sprague-Dawley rat assessed as inhibition carrageenan-induced paw edema at 30 mg/kg, ip pretreated for 15 mins followed by carrageenan challenge measured at 2 hrs post carrageenan challenge; type: functional; method in brief: as §3
Rattus norvegicus [9] = assay: Antiinflammatory activity in Sprague-Dawley rat assessed as inhibition carrageenan-induced paw edema at 30 mg/kg, ip pretreated for 15 mins followed by carrageenan challenge measured at 4 hrs post carrageenan challenge; type: functional; method in brief: as §3
Rattus norvegicus [10] = assay: Antiinflammatory activity in Sprague-Dawley rat assessed as inhibition carrageenan-induced paw edema at 30 mg/kg, ip pretreated for 15 mins followed by carrageenan challenge measured at 6 hrs post carrageenan challenge; type: functional; method in brief: as §3
Mus musculus = assay: Antidiabetic activity in STZ-induced diabetic C57BL/6J mouse model assessed as reduction in retinal vascular permeability at 100 ug administered 4 times via ivt measured at 8 weeks post diabetes onset relative to control; type: functional
Method in brief: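 Diabetes was induced with STZ in male C57BL/6J mice. Peptide was given as repeated intravitreal injections (4 × 100 μg). Retinal permeability was read as FITC-BSA extravasation 8 weeks after diabetes onset and compared with vehicle-treated diabetic mice. The anti-VEGFR2 antibody DC101 (6.2 μg/eye, single dose) served as positive control.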

Rattus norvegicus [11] = assay: Antiinflammatory activity in ip dosed Sprague-Dawley rat carrageenan-induced paw edema model assessed as inhibition of edema pretreated for 15 mins followed by carrageenan challenge measured up to 6 hrs; type: functional, organism-based; method in brief: as §3
[12] = Half life in New Zealand white rabbit eye at 2 mg/ml, administered via ivt injection by HPLC analysis; type: ADME, tissue-based, Oryctolagus cuniculus; conditions: topical or ocular
Method in brief: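 Male New Zealand White rabbits (10 weeks old, ~2 kg) received one 50 μL intravitreal injection per eye of peptide at 2 mg/mL in 50 mM sodium phosphate, pH 7.2. Animals were sacrificed at 15 min, 1, 4, 8, 24, 48 and 96 h (3 per time point). Whole vitreous was homogenized, clarified, 0.2 μm filtered and assayed by LC-MS/MS, with a lower limit of detection of 1 ng/mL in vitreous.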

Rattus norvegicus [13] = assay: Toxicity in rat at 125 ug administered as systemic dose; conditions: in vivo
Cynomolgus monkey = assay: Toxicity in cynomolgus monkey at 1.25 ug administered as systemic dose; design: species or system Macaca fascicularis; conditions: in vivo
(UniProt A0A8D1M4K5) = assay: Inhibition of pig plasma kallikrein using fluorogenic H-Pro-Phe-Arg-AMC peptide as substrate preincubated for 15 mins followed by substrate addition measured by fluorescence-based assay; design: species or system Sus scrofa; conditions: read-out: Ki(app)
[14] = Drug level in New Zealand white rabbit contralateral eye vitreous humor at 2 mg/ml, administered via ivt injection by LC-MS/MS analysis; type: ADME, tissue-based, Oryctolagus cuniculus; conditions: in vivo, topical_or_ocular
Plasma kallikrein = Plasma kallikrein (Mus musculus, UniProt P26262)
Sequence of Plasma kallikrein (P26262 20-390 limits assumed): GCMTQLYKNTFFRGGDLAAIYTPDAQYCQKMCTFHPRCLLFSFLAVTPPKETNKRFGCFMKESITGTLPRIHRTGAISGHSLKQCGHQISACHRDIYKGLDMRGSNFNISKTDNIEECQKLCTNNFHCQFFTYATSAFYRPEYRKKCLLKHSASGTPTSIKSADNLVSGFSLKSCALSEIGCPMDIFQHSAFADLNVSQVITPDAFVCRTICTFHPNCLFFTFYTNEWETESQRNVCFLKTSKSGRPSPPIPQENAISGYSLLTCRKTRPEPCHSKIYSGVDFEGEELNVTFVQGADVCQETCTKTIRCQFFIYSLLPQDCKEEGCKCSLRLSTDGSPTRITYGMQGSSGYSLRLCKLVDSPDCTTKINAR
Sequence of Plasma kallikrein (P26262 391-638 limits assumed): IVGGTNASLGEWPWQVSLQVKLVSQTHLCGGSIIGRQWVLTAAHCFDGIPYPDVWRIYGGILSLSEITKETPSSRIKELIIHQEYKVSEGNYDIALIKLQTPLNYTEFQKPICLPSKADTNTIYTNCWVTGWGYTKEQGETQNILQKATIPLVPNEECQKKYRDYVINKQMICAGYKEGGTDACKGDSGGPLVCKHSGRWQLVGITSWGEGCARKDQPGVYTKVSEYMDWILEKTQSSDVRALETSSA

| solubility [1] | half-life at 4 µM [2] | half-life at 1 µM [3] | Ki (Kallikrein-6) | Ki (Prothrombin) | Ki [4] | half-life [5] | Vd [6] | half-life [12] | Ki ((UniProt A0A8D1M4K5)) | Drug uptake [14] | Ki (Plasma kallikrein) | Structure (SMILES) | inhibition in vivo at 30 mg/kg (Rattus norvegicus [7]) | inhibition in vivo at 30 mg/kg (Rattus norvegicus [8]) | inhibition in vivo at 30 mg/kg (Rattus norvegicus [9]) | inhibition in vivo at 30 mg/kg (Rattus norvegicus [10]) | inhibition (INH) (Mus musculus) | inhibition (Rattus norvegicus [11]) | Activity (Rattus norvegicus [13]) | Activity (Cynomolgus monkey) |
| --- | --- | --- | --- | --- | --- | --- | --- | --- | --- | --- | --- | --- | --- | --- | --- | --- | --- | --- | --- | --- |
| Soluble | > 24 h | > 24 h | > 50 µM | > 50 µM | > 50 µM | 1.3 h | 0.93 L/kg |  |  |  |  | CC(=O)N[C@H]1CSCc2cc3cc(c2)CSC[C@H](C(=O)N[C@@H](C)C(=O)N(C)CC(=O)N(C)CC(=O)N(C)CC(=O)N[C@H](CCCNC(=N)N)C(=O)N[C@H](CCCNC(=N)N)C(=O)O)NC(=O)[C@H](CC(C)C)NC(=O)[C@@H]2CCCN2C(=O)[C@H](C)NC(=O)[C@H](CC(=O)O)NC(=O)[C@H](Cc2c[nH]c4ccccc24)NC(=O)[C@@H]2CCCN2C(=O)[C@H](CSC3)NC(=O)[C@H](Cc2c[nH]c3ccccc23)NC(=O)[C@@H]2CCCN2C(=O)[C@H](CC(N)=O)NC(=O)[C@H](Cc2c[nH]c3ccccc23)NC(=O)[C@H]([C@@H](C)O)NC(=O)[C@H](CC(N)=O)NC1=O | 71% | 59% | 60% | 64% | 36% | Dose-dependent effect |  |  |
|  | > 24 h | > 24 h |  |  |  | 0.8 h | 0.44 L/kg | 39 h |  |  |  | CC(=O)N[C@H]1CSCc2cc3cc(c2)CSC[C@H](NC(=O)[C@H](CCCCNC(=N)N)NC(=O)[C@H](Cc2ccc(O)cc2)NC(=O)[C@@H]2CCN2C(=O)[C@H](Cc2ccccc2)NC(=O)[C@H](CO)NC1=O)C(=O)N[C@@H](C)CN[C@@H](Cc1cnc[nH]1)C(=O)N[C@@H](CCC(N)=O)C(=O)N[C@@H](CC(=O)O)C(=O)N[C@@H](CC(C)C)C(=O)N[C@H](C(=O)O)CSC3 |  |  |  |  |  |  | Non-Toxic | Non-Toxic |
|  |  |  | > 50 µM | > 50 µM | > 50 µM |  |  | 22 h | 0.3 µM | 1 ng/mL | 0.045 µM | CC[C@H](C)[C@@H]1NC(=O)[C@H](CC(=O)O)NC(=O)[C@@H]2CCCN2C(=O)[C@H](Cc2ccc(O)cc2)NC(=O)[C@H](Cc2ccc(O)cc2)NC(=O)[C@H](C(C)C)NC(=O)[C@@H]2CSCc3cc(cc(c3)CSC[C@@H](C(=O)N[C@@H](C)C(=O)N(C)CC(=O)N(C)CC(=O)N(C)CC(=O)N[C@H](CCCNC(=N)N)C(=O)N[C@H](CCCNC(=N)N)C(=O)O)NC1=O)CSC[C@H](NC(C)=O)C(=O)N[C@@H](CO)C(=O)N[C@@H](Cc1ccccc1)C(=O)N1CCC1C(=O)N[C@@H](Cc1ccc(O)cc1)C(=O)N[C@@H](CCCCNC(=N)N)C(=O)N2 (stereo partly drawn) |  |  |  |  |  |  |  |  |
